# From PubChem
# FAS TE block: blocks the thioesterase domain of human fatty acid synthase | P49327 | recombinant FAS-TE, OMFH fluorogenic substrate, fluorescence endpoint | inhibition, % at 15 µM | 0.67% of 360,000 active | AID 602261;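 active means compounds whose normalised, plate-corrected inhibition of enzyme fluorescence in the single-dose primary screen is 50% or more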;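 further: 0% = DMSO with enzyme and 100% = substrate without enzyme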
# ALR H2O2 inh: human ALR oxidase inhibition via reduced H2O2; P55789; purified ALR, DTT oxidation, H2O2 HRP-luminol luminescence; inhibition, % (no concentration beside the values); 3.8% of 290,000 active;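 active means mean replicate inhibition above about 79%, with every replicate also reaching it, limit read from the data; inconclusive means only one of the two criteria met; inactive means mean below limit and not every replicate reaching it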
# Target sequence (P55789 whole entry, looked up): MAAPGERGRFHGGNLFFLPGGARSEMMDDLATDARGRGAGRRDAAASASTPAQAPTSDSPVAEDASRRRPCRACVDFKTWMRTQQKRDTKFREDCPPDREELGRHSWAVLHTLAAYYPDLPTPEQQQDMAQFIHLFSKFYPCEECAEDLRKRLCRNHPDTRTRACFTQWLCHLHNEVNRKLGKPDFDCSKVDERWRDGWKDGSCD
# UCH37 DUB inh: blocks the human deubiquitinase UCH37. purified proteasome/UCH37, Ub-AMC cleavage fluorescence. 0.33% of 330,000 active. Q9Y5K5. inhibition, % (test concentration not listed);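 active means mean inhibition over replicate wells above about 20%, limit read from the data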;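 further: 0% = compound-free wells with enzyme and 100% = wells lacking proteasome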
# Target sequence (Q9Y5K5 whole entry, looked up): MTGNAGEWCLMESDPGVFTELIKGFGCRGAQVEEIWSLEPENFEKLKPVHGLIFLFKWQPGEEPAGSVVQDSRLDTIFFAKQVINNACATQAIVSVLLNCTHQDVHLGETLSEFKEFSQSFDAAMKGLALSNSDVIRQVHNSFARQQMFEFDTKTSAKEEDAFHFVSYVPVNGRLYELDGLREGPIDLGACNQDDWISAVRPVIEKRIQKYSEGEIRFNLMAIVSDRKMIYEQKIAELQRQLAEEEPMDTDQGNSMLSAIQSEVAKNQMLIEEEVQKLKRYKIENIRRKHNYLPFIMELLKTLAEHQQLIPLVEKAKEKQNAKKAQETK
#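 system = Proteasome-associated human UCH37 deubiquitinase | amount = 0.15 nM proteasome as dispensed | medium = pH 7.4 Tris-HCl (50 mM) with ovalbumin, ATP-MgCl2, DTT | incubation = 30 min preincubation with enzyme, 25 min cleavage at room temperature | detection = AMC fluorescence 355/460 nm | read-out basis = percent inhibition | controls = no-proteasome and no-compound wells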
# Rtt109 Vps75: inhibitors of Candida albicans Rtt109/Vps75 histone acetyltransferase; Q5AAJ8; inhibition, % at 34.9 µM; purified Rtt109/Vps75, ThioGlo CoA-SH fluorescence, 4 h; 0.16% of 330,000 active; AID 540336;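 active means inhibition of at least 50% in every replicate; inconclusive means best replicate reaches 50% inhibition but some replicates fall short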
# M18AAP inhibitor: blocks P. falciparum M18 aspartyl aminopeptidase; recombinant PfM18AAP, H-Glu-NHMec fluorogenic cleavage; inhibition, % at 7.35 µM; 1.2% of 290,000 active;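 active means inhibition above the campaign mean inhibition over all tested compounds plus 3 SD, cut at about 28% in these data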;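 further: 0% = plate median of test compound wells and 100% = 2 mM ZnCl2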
# HDAC3 inhib: blocks human histone deacetylase 3; 0.15% of 320,000 active; recombinant HDAC3, fluorogenic peptide/trypsin coupled, fluorescence; O15379; inhibition, % at 8.3 µM; in the data active means inhibition above about 26%, passing the limit was not always enough; inconclusive means no clear call, values can overlap the other calls
# Active calls of the source: *; ? = inconclusive; / = not tested or not shown. Most compounds without a hit are left out; they make up all but 4.6% or so of the library.
SMILES,FAS TE block,ALR H2O2 inh,UCH37 DUB inh,Rtt109 Vps75,M18AAP inhibitor,HDAC3 inhib
COc1ccc2nc(NC(=O)CSCc3c(C)noc3C)sc2c1,3,1,5,-9,/,7
Cc1ccc(N2CCN(S(=O)(=O)c3nnc(NC(=O)c4ccco4)s3)CC2)cc1,2,97*,4,-9,2,/
COc1cccc(C=NNC(=O)c2cccc([N+](=O)[O-])c2)c1OS(=O)(=O)c1ccc(C)cc1,/,/,2,/,/,/
COc1ccc(S(=O)(=O)Nc2ccc(N(C)C(C)=O)cc2)cc1,-7,-2,1,/,5,0
COc1ccc(C=NNC(=O)c2ccn[nH]2)cc1CN1CCOCC1,/,/,3,/,/,/
NS(=O)(=O)c1ccc(NC(=O)CSC2=NC(=O)C(c3ccccc3)C(=O)N2)cc1 (centres undefined),-5,99*,8,-6,5,0
COc1ccc(C(=O)NNC2CC(=O)N(Cc3ccccc3)C2=O)cc1OC (centres undefined),-8,/,0,15,3,5
Cc1ccc(S(=O)(=O)Nc2c(C(=O)O)[nH]c3ccccc23)c(C)c1,-5,98*,0,-1,5,2
N[C@@H](Cc1ccccc1)c1nnc(SCc2ccccc2Cl)o1,-10,98*,5,2,-1,3
CN1CCN(C=Nc2c(C#N)cnn2-c2ccccc2)CC1,/,/,4,/,/,/
Cc1cccc(Nc2ccccc2C(=O)OCC(=O)N(C)C2CCS(=O)(=O)C2)c1C (centres undefined),23,34,0,4,2,1
COc1ccc(-n2c(CCc3ccccc3)n[nH]c2=S)cc1,-10,10,5,5,10,-2
CCOc1ccc2[nH]c3c(NCCO)ncnc3c2c1,-2,89*,-268,2,-4,-10
O=C(NCCCN1CCOCC1)c1cc(-c2ccc(O)cc2)on1,-7,98*,1,1,-4,/
O=C(NC(=S)Nn1cnnc1)c1ccccc1,-13,8,-2,-2,/,-3
CC(C)(C)NC(=O)CN(C(=O)CCN1CCCc2ccccc21)C(C)(C)C,-7,94*,3,4,7,-1
CCN1C(=O)/C(=C/c2ccc(N3CCCC3)cc2)NC1=S,-19,97*,4,-2,4,15
Cc1nn(C)cc1C(C(=O)NC1CCCCC1)N(C(=O)Cc1cccs1)c1ccc(F)cc1 (centres undefined),-5,-13,-3,9,0,-8
Cc1cc(/C=C(\C#N)C(=O)O)c(C)n1C1CC1,-7,/,21*,4,12,4
N#CC1=C(SCC(=O)NCc2ccccc2)NC(=O)CC1c1ccco1 (centres undefined),-4,-21,2,-5,-4,1
COc1ccc(C=NNC(=O)c2cccc(S(=O)(=O)N3CCCC3)c2)cc1O,/,/,8,/,/,/
COC(=O)c1ccc(OC(=O)c2cccnc2)cc1,0,?,5,11,0,42*
CN1C[C@@H](c2ccc(Cl)c(Cl)c2)[C@@]2(COc3ccccc3C2=O)[C@@]12C(=O)Nc1ccccc12,/,/,2,/,/,/
COCCNC(=O)/C(C#N)=C/c1cc(Br)c(O)c(OC)c1,-3,83*,/,5,10,7
Cc1[nH]c2ccccc2c1/C=N/NC(=O)CNC(=O)c1ccco1,-7,95*,/,5,3,6
SMILES,FAS TE block,ALR H2O2 inh,UCH37 DUB inh,Rtt109 Vps75,M18AAP inhibitor,HDAC3 inhib
CN(C)c1ccc(/C=N/NC(=O)CNC(=O)/C=C/c2ccco2)cc1,-4,91*,/,-7,5,6
CC(NC(=O)c1ccccc1)C(=O)NN=Cc1cccc([N+](=O)[O-])c1 (centres undefined),/,/,1,/,/,/
COc1ccc(/C=N/NC(=O)CCn2nc(C)cc2C)cc1O,-7,77*,/,30,-12,5
COc1ccccc1[C@@H]1C(c2cccc(C)c2)=NN(c2ccccc2)[C@H]1C(=O)N1CCOC1=O,74*,6,-44,-6,-9,-4
COc1ccccc1-c1nnc(SCC(=O)Nc2ccc(S(N)(=O)=O)cc2)n1N,-5,-5,5,-9,0,/
CCn1cc(SCC(=O)N2CCc3ccccc32)c2ccccc21,23,98*,-3,-6,4,6
CCN(CC)c1ccc(C(=S)N2CCN(c3ccccc3)CC2)cc1,22,8,4,53*,-30,-3
Nc1nnc(N2CCCCC2)s1,-8,91*,1,-2,-4,0
Nc1c(NCc2ccccc2)c2ccccc2oc1=O,3,4,3,6,30*,1
CCC(=O)NNc1nc2c(C)cc(C)cc2s1,-4,1,4,-5,58*,1
CC(=O)Nc1ccc(NC(=O)c2c(C)noc2C)cc1,-3,1,-2,-3,-6,4
COc1ccc(-c2ccn(-c3cccc(F)n3)n2)cc1,0,/,-1,-4,32*,/
NC(=O)c1ccc(-n2c(CCC(=O)O)ccc2-c2cccs2)cc1,-2,84*,1,3,6,1
CCCc1c(C(=O)NN=Cc2ccccc2OCc2ccc(F)cc2)nnn1-c1nonc1N,/,/,-42,/,/,/
Cc1cc(C)nc(NN=Cc2cccc(Cl)c2)n1,/,/,4,/,/,/
O=C(Nc1cccc(C(=O)O)c1)/C(=C/c1ccc([N+](=O)[O-])cc1)NC(=O)c1ccccc1,23,-9,8,16,7,5
CCOC(=O)C1=C(N)n2c(sc(=Cc3ccccc3)c2=O)=C(C(=O)OCC)C1c1ccccc1 (centres undefined),/,/,6,/,/,/
O=C(Nc1ccc(NC(=O)c2ccccc2Cl)cc1)c1cccnc1,-2,-1,-8,2,2,2
Cc1nnsc1C(=O)NN=Cc1c(F)cccc1Cl,/,/,0,/,/,/
c1ccc(CNc2c3ccccc3nc3ccccc23)cc1,-6,-9,-6,-19,0,0
OCC(O)CN1CCN(c2ccccc2)CC1 (centres undefined),-1,?,0,-1,2,-4
Cc1ccc2c(c1)c1c(n2CC(O)Cn2ccnc2C)C(=O)CCC1 (centres undefined),-5,-2,-17,-49,-3,-5
COc1ccc(N2CCN(C(=O)CCNC(=O)c3ccc(C(C)(C)C)cc3)CC2)cc1,-4,86*,3,6,-9,1
COc1ccc(NC(=O)Nc2ccc(OC)cc2)cc1,-7,-7,/,-1,-3,-2
N#CC(C#SN)=C1CCCCC1,-8,30,1,5,30*,5
CCOc1cc(/C=C2\NC(=S)N(c3c(C)n(C)n(-c4ccccc4)c3=O)C2=O)ccc1O,-10,99*,13,26,28,8
O=[N+]([O-])c1cccc(C=Nn2c(C3CCCCC3)n[nH]c2=S)c1,/,/,2,/,/,/
Cc1noc(C)c1S(=O)(=O)NCCN1CCN(c2ccccc2)CC1,-6,86*,-1,0,-11,-1
CCCCSc1nc2sc3c(c2c(=O)n1-c1ccc(C)cc1)CCN(C)C3,1,-8,-22,-6,3,9
